Data published in ChEMBL document CHEMBL3045605, “Synthesis and anticancer evaluation of novel 3,5-diaryl-thiazolo[4,5-d]pyrimidin-2-one derivatives” (2013).

What was measured:
Format in all cases: functional
OVCAR-5 = experiment: Anticancer activity against Homo sapiens (human) OVCAR5 cells assessed as cell growth at 10 uM by SRB assay; settings: read-out: Activity
Summary of the method: (§1)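 Single-dose screen in the NCI 60-human-tumour-cell-line panel (nine cancer types) at 10−5 M. Cell growth was estimated by sulforhodamine B protein staining and reported as percent growth of treated cells relative to untreated controls.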

SR = experiment: Anticancer activity against Homo sapiens (human) SR cells by SRB assay
Summary of the method: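 NCI five-dose follow-up on the 60-line human tumour panel at tenfold dilutions from 10−4 to 10−8 M, with growth read by sulforhodamine B protein assay against untreated controls. For each cell line, GI50 (half growth inhibition), TGI (total growth inhibition) and LC50 (50% death of initial cells) are calculated as molar concentrations.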

DU-145 = experiment: Anticancer activity against Homo sapiens (human) DU145 cells by SRB assay
Summary of the method: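 NCI 60-line panel, five tenfold dilutions from 10−4 to 10−8 M, growth read by sulforhodamine B staining against untreated controls. From the dose–response per line: GI50 (molar concentration giving half growth inhibition), TGI (molar concentration giving total growth inhibition, cytostatic) and LC50 (molar concentration killing 50% of initial cells, cytotoxic).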

NCI-H460 = experiment: Anticancer activity against Homo sapiens (human) NCI-H460 cells assessed as cell growth at 10 uM by SRB assay; settings: read-out: Activity; summary of the method: as §1
M14 = experiment: Anticancer activity against Homo sapiens (human) M14 cells assessed as cell growth at 10 uM by SRB assay; settings: read-out: Activity
Summary of the method: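 NCI 60-cell human tumour panel (nine cancer types) screened at one concentration, 10−5 M. Cell growth estimated by sulforhodamine B protein staining and reported as percent growth of treated cells relative to untreated controls.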

**Q.** With O=c1sc2c(Cl)nc(-c3ccccc3)nc2n1-c1ccccc1 as the molecule, how does the growth at 10 µM (OVCAR-5) read?
**A.** 90%

**Q.** What about the GI50 (SR) of the same molecule?
**A.** 2.63 µM

**Q.** What about the TGI (SR; read-out: pTGI (converted)) of the same molecule?
**A.** 21.4 µM

**Q.** And the GI50 (DU-145)?
**A.** 4.68 µM

**Q.** What about the CC50 (DU-145; read-out: pLC50 (the source's name) (converted)) of the same molecule?
**A.** 81.3 µM

**Q.** And the TGI (DU-145; read-out: pTGI (converted))?
**A.** 23.4 µM

**Q.** And the growth at 10 µM (NCI-H460)?
**A.** 78%

**Q.** What about the growth at 10 µM (M14) of the same molecule?
**A.** 16%
